Screening data as filed in PubChem BioAssay.
LMPTP inh = LMPTP (human) inhibition | P24666 | inhibition, % at 20 µM | actives 0.22% (n = 360,000) | recombinant LMPTP-A, OMFP fluorogenic substrate, fluorescence intensity | AID 651560;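 active means compounds that cut the enzyme signal by at least half of the control window in the single-dose screen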
Target sequence (P24666 whole entry, looked up): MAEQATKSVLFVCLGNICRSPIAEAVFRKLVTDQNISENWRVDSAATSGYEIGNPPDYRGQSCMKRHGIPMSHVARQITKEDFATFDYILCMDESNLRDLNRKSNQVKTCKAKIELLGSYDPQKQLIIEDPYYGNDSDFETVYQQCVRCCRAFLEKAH
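Test system: LMPTP-A phosphatase enzyme. Amount: LMPTP-A at 0.625 nM final in the reaction. Reagent: OMFP substrate, 400 µM final. Times: 50 min at room temperature. Signal: endpoint fluorescence intensity from OMFP dephosphorylation. Read-out basis: % inhibition. Benchmarks: no-enzyme and uninhibited controls.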
SUMO1-SIM PPI = SUMO1-SIM interaction modulation; inhibition, % at 20 µM; P63165; SUMO1 binding to a labelled peptide, TR-FRET, 1 h; actives 0.33% (n = 360,000); in the data active means inhibition above about 37%
Target sequence (P63165 whole entry, looked up): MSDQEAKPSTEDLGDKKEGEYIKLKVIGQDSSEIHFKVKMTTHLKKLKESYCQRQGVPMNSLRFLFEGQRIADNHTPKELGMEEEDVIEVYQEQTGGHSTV
HKDC1 inh = blocks human hexokinase HKDC1 activity; Q2TB90; recombinant HKDC1, G6PDH/diaphorase resazurin coupled fluorescence; inhibition, % at 20 µM; actives 0.16% (n = 340,000); AID 493160;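 active means inhibition above about 35% when tested at 20 µM, limit read from the data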
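test system = in-house recombinant HK5 (HKDC1) enzyme | amount = HKDC1 at 5 µg/mL | control set = DMSO-enzyme wells negative, buffer-substituted wells positive | compound = one dose of 20 µM, 1% DMSO | schedule = reaction time 90 min, room temperature, protected from light | technique = resorufin fluorescence at 613 nm | reagent = glucose with 1 mM ATP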
DNMT1 inh = inhibitors of human DNMT1; actives 0.83% (n = 360,000); DNMT1 molecular beacon, Hinp1I cleavage, fluorescence; P26358; inhibition (reported as % activation of signal), % at 10 µM; in the data active means inhibition above about 50%
Scp-1 inhibitor = blocks human Scp-1 phosphatase activity; Q9GZU7; Recombinant Scp1, phosphopeptide, malachite green phosphate absorbance; inhibition, % at 20 µM; actives 0.88% (n = 340,000);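 active means inhibition above about 50% at 20 µM, limit read from the data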
Target sequence (Q9GZU7 76-261 limits assumed): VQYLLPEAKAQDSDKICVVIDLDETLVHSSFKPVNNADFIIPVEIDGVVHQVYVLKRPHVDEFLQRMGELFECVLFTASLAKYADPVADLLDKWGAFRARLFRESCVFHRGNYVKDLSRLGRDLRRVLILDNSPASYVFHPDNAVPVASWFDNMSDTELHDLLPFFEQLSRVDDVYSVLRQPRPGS
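System: truncated SCP-1 phosphatase (76-261aa); medium: Tris acetate buffer pH 5.5 with MgCl2 and Tween-20; incubation: 45 min room-temperature reaction, 5 min colour, 30 min stabiliser; compound: single 20 µM dose, 1% DMSO; reagent: Phosphorylated 17-residue peptide substrate; read-out: % inhibition at 20 µM; technique: colorimetric free-phosphate detection, absorbance 630 nm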
STEP block = STEP (human) phosphatase inhibition | P54829 | recombinant STEP, OMFP fluorogenic substrate, fluorescence | inhibition, % at 20 µM | actives 0.25% (n = 360,000) | AID 588621;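 active means inhibition at 20 µM, scaled per plate between control wells, above about 37%, limit read from the data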
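Measure: Control-normalized % inhibition with plate pattern correction | Test system: STEP phosphatase, cell-free reaction | Medium: pH 6.0 Bis-Tris with DTT and Tween 20 | Technique: Fluorescence, 480/540 nm | Times: Reaction 20 min, ambient temperature | Doses: Single compound dose of 20 µM, 1% DMSO final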
Scp-1 conf = Scp-1 (human) inhibition, single-dose confirmed; shares compounds with Scp-1 inhibitor; actives 61% (n = 2,500); recombinant SCP-1 catalytic domain, phosphate release, malachite green absorbance; AID 540281; inhibition, % at 20 µM
Scp-1 MG ctr = colorimetric interference in Scp-1 counter-screen. shares compounds with Scp-1 inhibitor. Colorimetric interference counterscreen, malachite green absorbance 630 nm. apparent inhibition (interference), % at 20 µM. 2,500 tested, under 10 active;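 further: compounds added after enzyme reaction finished so only phosphate colour detection is probed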
Scp-1 Tm shift = binds human Scp-1, shifting its melting temperature; shares compounds with Scp-1 inhibitor; Recombinant SCP1, Sypro Orange thermal shift Tm; thermal shift relative to vanadate control, % at 40 µM; actives 25% (n = 1,500); AID 540329;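 active means substances whose mean melting-temperature shift, as a percentage of the reference inhibitor's shift, reaches about 5.3%, limit read from the data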
DNMT1 confirm = DNMT1 inhibition confirmation, single concentration; actives 8% (n = 2,300); inhibition, % at 10 µM; shares compounds with DNMT1 inh; DNMT1 molecular beacon HinP1I cleavage, fluorescence;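 active means average inhibition of at least 30% in the single-concentration confirmation test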
DNMT1 interf = shows spectral interference in the DNMT1 beacon assay. shares compounds with DNMT1 inh. DNMT1 molecular beacon spectral interference counterscreen, fluorescence 485/520. activation (fluorescence interference), % at 10 µM. actives 1% (n = 2,300). AID 602387;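 active means activation of at least 30% at 10 µM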;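 further: DNMT1 catalytic domain with a HinP1I cleavage step and a FAM/dabcyl DNA beacon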
A number is an active result; - = inactive; . = no result shown. An excerpt weighted towards active compounds, which were near 1.8% of everything screened.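 How the source made its calls, unless noted: active means inhibition of at least 30% at 20 µM; inactive means the rest.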

SMILES | LMPTP inh | SUMO1-SIM PPI | HKDC1 inh | DNMT1 inh | Scp-1 inhibitor | STEP block | Scp-1 conf | Scp-1 MG ctr | Scp-1 Tm shift | DNMT1 confirm | DNMT1 interf
COc1ccc2[nH]c(=O)cc(C(=O)O)c2c1 | - | - | - | 58 | 69 | - | 73 | - | - | - | -
Cc1cccc(C(=O)Nc2ccc(C(=O)N/N=C/c3ccco3)cc2)c1 | - | - | - | 71.8 | 77.0 | - | 56.0 | - | - | - | -
C=C(C)C(=O)Nc1cccc(C2=NOC3(C2)C[C@@H](C(N)=O)N(C(=O)c2cc([N+](=O)[O-])cc([N+](=O)[O-])c2)C3)c1 (stereo partly drawn) | - | 46 | - | 87 | 61 | - | 49 | - | - | - | -
Cc1ccc(NC2=CC(=O)C(=O)c3ccccc32)cc1 | - | - | - | - | - | - | . | . | . | . | .
N#Cc1ccccc1S(=O)(=O)N1CCN(C(=O)C2COc3ccccc3O2)CC1 (stereo not drawn) | - | - | - | 66.7 | 74.1 | - | 73.0 | - | - | - | -
O=C(CCS(=O)(=O)c1ccc(Br)cc1)NCc1cccs1 | - | - | - | 58.7 | 86.7 | - | 68.5 | - | - | - | -
Cc1csc2c(=O)sc(NC(=O)c3ccco3)nc12 | - | - | - | - | - | - | . | . | . | . | .
O=C(/C=C/c1ccco1)NCC1OCCc2ccccc21 (stereo not drawn) | - | - | - | 56 | 91 | - | 62 | - | - | - | -
Cc1[nH]n(-c2ccccc2)c(=O)c1CCO | - | - | - | - | - | - | . | . | . | . | .
COc1ccccc1/C=c1\sc2nc(-c3ccco3)nn2c1=O | - | - | - | 106 | 69 | - | 72 | - | 7.8 | - | -
Cc1ccc(-n2c(C)nn(Cc3ccc([N+](=O)[O-])cc3)c2=O)cc1 | - | - | - | - | - | - | . | . | . | . | .
COc1ccccc1N1C(=N)S/C(=C\c2ccc(-c3ccccc3C(=O)O)o2)C1=O | - | - | - | 73 | 62 | - | 49 | - | 8.3 | - | -
O=C(OCC12CC3CC(CC(C3)C1)C2)c1ccc(NCc2cc(O)ccc2O)cc1 | - | - | - | - | - | - | . | . | . | . | .
O=C(O)/C(=C\c1cccc(F)c1)c1ccc(S(=O)(=O)N2CCCCC2)s1 | - | - | - | - | - | - | . | . | . | . | .
O=C(Nc1ccc2oc(=O)ccc2c1)c1ccccc1[N+](=O)[O-] | - | - | - | - | - | - | . | . | . | . | .
Cc1ccc(S(=O)(=O)N2CC(O)CC2C(=O)O)cc1 (stereo not drawn) | - | - | - | - | - | - | . | . | . | . | .
O=C(Nc1ccccc1C(F)(F)F)NC1(C(=O)N2CCOCC2)CCCCC1 | 60.7 | 42.1 | - | 94.6 | 74.8 | - | 55.3 | - | 12.1 | - | -
C=CCn1c(COc2ccc(F)cc2)nnc1SCC(=O)NC(=O)NCc1ccco1 | - | - | - | 74 | 61 | - | 56 | - | - | - | -
COc1ccccc1-n1c2nc3ccccc3nc2c2c(=O)n(-c3cc(C)cc(C)c3)cnc21 | - | - | - | - | - | - | . | . | . | . | .
NS(=O)(=O)c1ccc(NC(=O)c2ccc(-c3ccccc3)cc2)cc1 | - | - | - | 73.3 | 60.0 | - | 66.3 | - | 14.5 | - | -
Cc1cc(-c2nn(-c3ccccc3)cc2/C=C2\SC(N)=NC2=O)ccc1OC(C)C | - | - | - | - | - | - | . | . | . | . | .
Cc1ccc(C(=O)Oc2ccc(C(=O)COC(=O)C3CC(=O)N(Cc4ccco4)C3)cc2)cc1 (stereo not drawn) | - | - | - | 66 | 60 | - | 48 | - | - | - | -
CCN(C(=O)COC(=O)c1nn(-c2ccccc2)c(=O)c2ccccc12)C1CCS(=O)(=O)C1 (stereo not drawn) | - | - | - | - | - | - | . | . | . | . | .
N#Cc1ccccc1S(=O)(=O)N1CCN(C(=O)c2cc3c(s2)CCC3)CC1 | - | - | - | 56.2 | 97.8 | - | 70.0 | - | - | - | -
O=P(CCO)(c1ccccc1)c1ccccc1 | - | - | - | - | - | - | . | . | . | . | .
SMILES | LMPTP inh | SUMO1-SIM PPI | HKDC1 inh | DNMT1 inh | Scp-1 inhibitor | STEP block | Scp-1 conf | Scp-1 MG ctr | Scp-1 Tm shift | DNMT1 confirm | DNMT1 interf
CCc1nnc(NC(=O)c2cc(-c3ccco3)nc3ccccc23)s1 | - | 50.9 | - | 92.0 | 65.5 | - | 44.7 | - | 8.5 | - | -
Cn1c(NC(=O)C2CC2)cc(=O)n(C)c1=O | - | - | - | - | - | - | . | . | . | . | .
Cc1sc2ncnc(SCC(=O)NC(=O)NCc3ccco3)c2c1C | - | - | - | 69 | 57 | - | 49 | - | - | - | -
CCn1ccnc1CN(C)C(=O)CCc1nnc(CCCc2ccccc2)o1 | - | - | - | - | - | - | . | . | . | . | .
CCOn1c(=O)c(-c2ccccc2)[n+]([O-])c2ccccc21 | - | - | - | - | - | - | . | . | . | . | .
COc1ccc(-n2c(Cc3cccn3C)nnc2SCC(=O)NCc2ccco2)cc1 | - | - | - | - | - | - | . | . | . | . | .
O=C(O)c1cccc(N2C(=O)c3cccc4cccc(c34)C2=O)c1 | - | - | - | - | - | - | . | . | . | . | .
CC(C)CC1Nc2ccc(C(=O)NCc3ccc4c(c3)OCO4)cc2NC1=O (stereo not drawn) | - | - | - | - | - | - | - | - | . | . | .
COc1ccc(/C=C2\CCc3c2nc2ccccc2c3C(=O)O)cc1OC | - | - | - | - | - | - | . | . | . | . | .
O=C(COC(=O)c1ccccc1[N+](=O)[O-])Nc1cccnc1Cl | - | - | - | - | - | - | . | . | . | . | .
O=[N+]([O-])c1ccc(/C=N/Nc2nc(-c3ccccc3)c3cc(Br)ccc3n2)o1 | 60 | - | - | 51 | 101 | - | 76 | - | - | - | -
O=C(COc1cccc([N+](=O)[O-])c1)N/N=C/c1ccco1 | - | - | - | 59 | 63 | - | 45 | - | - | - | -
N#Cc1c(NC(=O)c2ccco2)sc2c1CCC2 | - | - | - | 54 | 63 | - | 56 | - | - | - | -
